Each block holds one molecule with its values, some of them ahead of it.
Columns and labels:
Type in all cases: functional, cell-based
[1] = Antiproliferative activity against human CML-T1 cells after 10 days; settings: CML-T1, 240 h
Method in brief: (§1)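 Tested as part of a 240-line cancer cell panel (Eurofins Oncopanel); all lines were mycoplasma-negative and STR-verified. Cells were exposed to a compound concentration series in 2D culture for 10 days. The highest concentration was 10 μM or 25 μM, depending on the inhibitor. Antiproliferative IC50 was derived from the mean of three biological replicates.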

[2] = tested on: SW837; assay: Antiproliferative activity against human SW837 cells after 10 days; settings: SW837, 240 h
[3] = tested on: HPAF-II; assay: Antiproliferative activity against human HPAF-II cells after 10 days; settings: 240 h
Method in brief: (§2)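 10-day 2D proliferation screen of a broad cancer cell panel (about 240 lines, Eurofins Oncopanel). All lines were mycoplasma negative and STR verified. Compounds were dosed up to a top concentration of 10 μM or 25 μM, depending on the inhibitor. Anti-proliferative IC50 values are the average of three biological replicates.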

[4] = tested on: NCI-H520; assay: Antiproliferative activity against human NCI-H520 cells after 10 days; settings: NCI-H520, 240 h
Method in brief: (§3)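 Broad cancer cell line panel (Eurofins Oncopanel, about 240 lines; mycoplasma negative, STR verified) grown in 2D culture and exposed to compound in a 10-day proliferation assay. The top concentration was 10 μM for the SMYD2 inhibitor series and 25 μM for the SMYD3 inhibitor. The proliferative IC50 is taken from concentration-response data, each value the mean of three biological replicates.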

[5] = Antiproliferative activity against human C32TG cells after 10 days; settings: 240 h; method in brief: as §1
[6] = tested on: SW 962; assay: Antiproliferative activity against human SW 962 cells after 10 days; settings: SW 962, 240 h
[7] = tested on: HMCB cell line; assay: Antiproliferative activity against human HMCB cells after 10 days; settings: 240 h; method in brief: as §2
[8] = tested on: A549; assay: Antiproliferative activity against human A549 cells after 10 days; settings: A549, 240 h; method in brief: as §1
[9] = tested on: HuP-T4; assay: Antiproliferative activity against human HuP-T4 cells after 10 days; settings: HuP-T4, 240 h; method in brief: as §3
[10] = tested on: RPMI-6666; assay: Antiproliferative activity against human RPMI-6666 cells after 10 days; settings: RPMI-6666, 240 h
[11] = tested on: DOHH-2; assay: Antiproliferative activity against human DOHH-2 cells after 10 days; settings: DOHH-2, 240 h; method in brief: as §2
[12] = tested on: HT-1080; assay: Antiproliferative activity against human HT-1080 cells after 10 days; settings: HT-1080, 240 h; method in brief: as §2
[13] = tested on: HEC-1-A; assay: Antiproliferative activity against human HEC-1-A cells after 10 days; settings: 240 h; method in brief: as §2
[14] = Antiproliferative activity against human OCUG-1 cells after 10 days; settings: OCUG-1, 240 h; method in brief: as §3
[15] = tested on: C-33-A; assay: Antiproliferative activity against human C-33-A cells after 10 days; settings: 240 h; method in brief: as §1
[16] = tested on: BFTC-905; assay: Antiproliferative activity against human BFTC-905 cells after 10 days; settings: BFTC-905, 240 h; method in brief: as §1
[17] = tested on: U138-MG; assay: Antiproliferative activity against human U138-MG cells after 10 days; settings: 240 h
[18] = tested on: SK-NEP-1; assay: Antiproliferative activity against human SK-NEP-1 cells after 10 days; settings: SK-NEP-1, 240 h
[19] = tested on: BPH-1; assay: Antiproliferative activity against human BPH-1 cells after 10 days; settings: BPH-1, 240 h; method in brief: as §1
[20] = tested on: EB-3; assay: Antiproliferative activity against human EB-3 cells after 10 days; settings: EB-3, 240 h; method in brief: as §2
[21] = tested on: U-266; assay: Antiproliferative activity against human U266B1 cells after 10 days; settings: U-266, 240 h
[22] = tested on: SW982; assay: Antiproliferative activity against human SW982 cells after 10 days; settings: SW982, 240 h
[23] = tested on: SK-N-DZ; assay: Antiproliferative activity against human SK-N-DZ cells after 10 days; settings: 240 h
[24] = tested on: T47D; assay: Antiproliferative activity against human T47D cells after 10 days; settings: 240 h
[25] = tested on: ASPC1; assay: Antiproliferative activity against human ASPC1 cells after 10 days; settings: ASPC1, 240 h; method in brief: as §1
[26] = tested on: HT-29; assay: Antiproliferative activity against human HT-29 cells after 10 days; settings: HT-29, 240 h; method in brief: as §2
[27] = tested on: Jurkat; assay: Antiproliferative activity against human Jurkat cells after 10 days; settings: 240 h; method in brief: as §3
[28] = tested on: NCI-H747; assay: Antiproliferative activity against human NCI-H747 cells after 10 days; settings: NCI-H747, 240 h; method in brief: as §3
[29] = tested on: SCC-9; assay: Antiproliferative activity against human SCC-9 cells after 10 days; settings: SCC-9, 240 h
[30] = tested on: SW1353; assay: Antiproliferative activity against human SW1353 cells after 10 days; settings: SW1353, 240 h
[31] = tested on: HeLa; assay: Antiproliferative activity against human HeLa cells after 10 days; settings: 240 h; method in brief: as §2
[32] = tested on: SJSA-1; assay: Antiproliferative activity against human SJSA-1 cells after 10 days; settings: SJSA-1, 240 h
[33] = tested on: NALM-6; assay: Antiproliferative activity against human NALM-6 cells after 10 days; settings: NALM-6, 240 h; method in brief: as §3
[34] = tested on: COLO 201; assay: Antiproliferative activity against human COLO201 cells after 10 days; settings: COLO 201, 240 h; method in brief: as §2
[35] = tested on: HCT-15; assay: Antiproliferative activity against human HCT-15 cells after 10 days; settings: HCT-15, 240 h
Method in brief: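 Cell lines run in the Eurofins Oncopanel broad cancer panel, all mycoplasma-negative and STR-verified. Cells were exposed to a compound concentration series in a 10-day proliferation assay, and an anti-proliferative IC50 was derived. Values are the mean of three biological replicates.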

[36] = tested on: SW684; assay: Antiproliferative activity against human SW684 cells after 10 days; settings: SW684, 240 h
[37] = tested on: CAPAN-1; assay: Antiproliferative activity against human CAPAN-1 cells after 10 days; settings: CAPAN-1, 240 h; method in brief: as §1
[38] = tested on: MDA-MB-436; assay: Antiproliferative activity against human MDA-MB-436 cells after 10 days; settings: MDA-MB-436, 240 h; method in brief: as §3
[39] = tested on: ARH-77; assay: Antiproliferative activity against human ARH-77 cells after 10 days; settings: ARH-77, 240 h; method in brief: as §1
[40] = tested on: CAMA-1; assay: Antiproliferative activity against human CAMA-1 cells after 10 days; settings: CAMA-1, 240 h; method in brief: as §1
[41] = tested on: HT; assay: Antiproliferative activity against human HT cells after 10 days; settings: 240 h; method in brief: as §2
[42] = tested on: G-401; assay: Antiproliferative activity against human G-401 cells after 10 days; settings: G-401, 240 h; method in brief: as §2
[43] = Antiproliferative activity against human MT-3 cells after 10 days; settings: MT-3, 240 h; method in brief: as §3
[44] = Antiproliferative activity against human RKOE6 cells after 10 days; settings: RKOE6, 240 h
Method in brief: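 Tested in the Eurofins Oncopanel of about 240 cancer cell lines, all mycoplasma-negative and STR-verified. Cells were exposed to compound for 10 days in 2D culture, and a proliferative IC50 was derived from the concentration series. The highest concentration tested was 10 μM in the SMYD2 inhibitor screen and 25 μM in the SMYD3 inhibitor screen. Values are means of three biological replicates.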

[45] = Antiproliferative activity against human OE21 cells after 10 days; settings: OE21, 240 h; method in brief: as §3
[46] = tested on: Hs 294T; assay: Antiproliferative activity against human Hs 294T cells after 10 days; settings: 240 h; method in brief: as §2
[47] = tested on: OVCAR-3; assay: Antiproliferative activity against human OVCAR-3 cells after 10 days; settings: OVCAR-3, 240 h; method in brief: as §3

- IC50 [2]: 3.69 µM
- IC50 [4]: 2.7 µM
- IC50 [8]: 3.39 µM
- IC50 [12]: 1.98 µM
- IC50 [18]: 3.18 µM
- IC50 [22]: 5.79 µM
- IC50 [23]: 3.76 µM
- IC50 [24]: 2.22 µM
- IC50 [25]: 3.01 µM
- IC50 [26]: 1.26 µM
- IC50 [27]: 0.925 µM
- IC50 [28]: 2.32 µM
- IC50 [30]: 2.98 µM
- IC50 [31]: 2.96 µM
- IC50 [32]: 1.47 µM
- IC50 [34]: 1.06 µM
- IC50 [35]: 1.7 µM
- IC50 [36]: 5.75 µM
- IC50 [38]: 3.03 µM
- IC50 [47]: 3.95 µM
SMILES: Cc1cn(CCN2CCN(c3ccccc3-c3cc(C#N)cc(C(=O)NCCCN4CCCC4)c3)CC2)c2ccccc12
- IC50 [1]: 1.1 µM
- IC50 [3]: 1.6 µM
- IC50 [5]: 2.36 µM
- IC50 [6]: 3.38 µM
- IC50 [7]: 2.86 µM
- IC50 [9]: 3.48 µM
- IC50 [10]: 2.91 µM
- IC50 [11]: 0.263 µM
- IC50 [13]: 1.05 µM
- IC50 [14]: 2.34 µM
- IC50 [15]: 3.23 µM
- IC50 [16]: 2.5 µM
- IC50 [17]: 4.54 µM
- IC50 [19]: 3.49 µM
- IC50 [20]: 0.329 µM
- IC50 [21]: 1.26 µM
- IC50 [29]: 1.18 µM
- IC50 [33]: 1.14 µM
- IC50 [37]: 5.09 µM
- IC50 [39]: 0.78 µM
- IC50 [40]: 2.93 µM
- IC50 [41]: 1.93 µM
- IC50 [42]: 0.905 µM
- IC50 [43]: 1.24 µM
- IC50 [44]: 1.07 µM
- IC50 [45]: 1.06 µM
- IC50 [46]: 2.48 µM

- IC50 [2]: > 10 µM
- IC50 [4]: > 10 µM
- IC50 [8]: > 10 µM
- IC50 [12]: > 10 µM
- IC50 [18]: > 10 µM
- IC50 [22]: > 10 µM
- IC50 [23]: > 10 µM
- IC50 [24]: > 10 µM
- IC50 [25]: > 10 µM
- IC50 [26]: > 10 µM
- IC50 [27]: > 10 µM
- IC50 [28]: > 10 µM
- IC50 [30]: > 10 µM
- IC50 [31]: > 10 µM
- IC50 [32]: > 10 µM
- IC50 [34]: > 10 µM
- IC50 [35]: > 10 µM
- IC50 [36]: > 10 µM
- IC50 [38]: > 10 µM
- IC50 [47]: > 10 µM
SMILES: O=C(NC1CN(Cc2cnn(Cc3ccccc3)c2)C1)c1cn(C2CC2)nn1
- IC50 [1]: > 10 µM
- IC50 [3]: > 10 µM
- IC50 [5]: > 10 µM
- IC50 [6]: > 10 µM
- IC50 [7]: > 10 µM
- IC50 [9]: > 10 µM
- IC50 [10]: > 10 µM
- IC50 [11]: > 10 µM
- IC50 [13]: > 10 µM
- IC50 [14]: > 10 µM
- IC50 [15]: > 10 µM
- IC50 [16]: > 10 µM
- IC50 [17]: > 10 µM
- IC50 [19]: > 10 µM
- IC50 [20]: > 10 µM
- IC50 [21]: > 10 µM
- IC50 [29]: > 10 µM
- IC50 [33]: > 10 µM
- IC50 [37]: > 10 µM
- IC50 [39]: > 10 µM
- IC50 [40]: > 10 µM
- IC50 [41]: > 10 µM
- IC50 [42]: > 10 µM
- IC50 [43]: > 10 µM
- IC50 [44]: > 10 µM
- IC50 [45]: 3.4 µM
- IC50 [46]: > 10 µM
